Test results taken from ChEMBL document CHEMBL4689842, “EUbOPEN Chemogenomics Library wave 1” (2021).

Tests used:
Assay type in all cases: toxicity, cell-based
[1] = test system: HEK-293T; assay: Incucyte cell viability with HEK293T; settings: human, 10 µM, compound concentration 10 uM; note: filed as whole numbers so only -1 and 0 and 1 occur
[2] = test system: U2OS; assay: Multiplex assay against U2OS; settings: human
Procedure, shortened: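 Live cells were stained at seeding with Hoechst33342, BioTracker Green Microtubule Cytoskeleton Dye, MitoTracker Red and Annexin V Alexa Fluor 680, then imaged on a CQ1 microscope at 37°C and 5% CO2 after compound addition. CellPathfinder machine-learning gating split cells into Hoechst high-intensity objects or normal cells. Normal cells were split into healthy, pyknosed or fragmented nuclei, and pyknosed cells into mitotic or apoptotic. Tubulin, mitochondrial-mass and membrane-permeability phenotypes are per cents of healthy-nucleus cells.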

[3] = test system: U2OS; assay: Incucyte cell viability with U2OS; settings: human, 10 µM, compound concentration 10 uM; note: filed as whole numbers so only -1 and 0 and 1 occur
[4] = 6 h, replicate number 1, timepoint 6 hours
[5] = 12 h, replicate number 1, timepoint 12 hours
[6] = 18 h, replicate number 1, timepoint 18 hours
[7] = 24 h, replicate number 1, timepoint 24 hours
[8] = 12 h, 1 µM, compound concentration 1 uM, replicate 1
[9] = 12 h, 1 µM, compound concentration 1 uM, replicate 2
[10] = 12 h, 10 µM, compound concentration 10 uM, replicate 1
[11] = 12 h, 10 µM, compound concentration 10 uM, replicate 2
[12] = 24 h, 1 µM, compound concentration 1 uM, replicate 1
[13] = 24 h, 1 µM, compound concentration 1 uM, replicate 2
[14] = 24 h, 10 µM, compound concentration 10 uM, replicate 1
[15] = 24 h, 10 µM, compound concentration 10 uM, replicate 2

SMILES: Cl.Cn1c2c(c3ccc(Cl)c(Cl)c31)C(C#N)C1(CCNCC1)NC2=O (stereo unspecified)
- Growth Rate [1, 4]: 0
- Growth Rate [1, 5]: 0
- Growth Rate [1, 6]: 0
- Growth Rate [1, 7]: 0
- Population Apoptotic (%) [2, 8]: 30%
- Population Fragmented Nuclei (%) [2, 8]: 2%
- Population Healthy Nuclei (%) [2, 8]: 90%
- Population Hoechst High Intensity Objects (%) [2, 8]: 1%
- Population Mitochondria Different-Phenotype (%) [2, 8]: 14%
- Population Mitotic Cells (%) [2, 8]: 69%
- Population Normal (%) [2, 8]: 98%
- Population Pyknosed Nuclei (%) [2, 8]: 7%
- Population Tubulin-Different-Phenotype (%) [2, 8]: 19%
- Total Cell Count [2, 8]: 137
- Population Apoptotic (%) [2, 9]: 0%
- Population Fragmented Nuclei (%) [2, 9]: 4%
- Population Healthy Nuclei (%) [2, 9]: 94%
- Population Hoechst High Intensity Objects (%) [2, 9]: 13%
- Population Membrane Permeable-Phenotype (%) [2, 9]: 9%
- Population Mitochondria Different-Phenotype (%) [2, 9]: 36%
- Population Mitotic Cells (%) [2, 9]: 100%
- Population Normal (%) [2, 9]: 86%
- Population Pyknosed Nuclei (%) [2, 9]: 0%
- Population Tubulin-Different-Phenotype (%) [2, 9]: 38%
- Total Cell Count [2, 9]: 159
- Population Apoptotic (%) [2, 10]: 56%
- Population Fragmented Nuclei (%) [2, 10]: 20%
- Population Healthy Nuclei (%) [2, 10]: 20%
- Population Hoechst High Intensity Objects (%) [2, 10]: 3%
- Population Membrane Permeable-Phenotype (%) [2, 10]: 53%
- Population Mitochondria Different-Phenotype (%) [2, 10]: 80%
- Population Mitotic Cells (%) [2, 10]: 43%
- Population Normal (%) [2, 10]: 96%
- Population Pyknosed Nuclei (%) [2, 10]: 58%
- Population Tubulin-Different-Phenotype (%) [2, 10]: 96%
- Total Cell Count [2, 10]: 183
- Population Apoptotic (%) [2, 11]: 61%
- Population Fragmented Nuclei (%) [2, 11]: 22%
- Population Healthy Nuclei (%) [2, 11]: 27%
- Population Hoechst High Intensity Objects (%) [2, 11]: 24%
- Population Membrane Permeable-Phenotype (%) [2, 11]: 36%
- Population Mitochondria Different-Phenotype (%) [2, 11]: 90%
- Population Mitotic Cells (%) [2, 11]: 38%
- Population Normal (%) [2, 11]: 75%
- Population Pyknosed Nuclei (%) [2, 11]: 49%
- Population Tubulin-Different-Phenotype (%) [2, 11]: 95%
- Total Cell Count [2, 11]: 123
- Population Apoptotic (%) [2, 12]: 40%
- Population Fragmented Nuclei (%) [2, 12]: 4%
- Population Healthy Nuclei (%) [2, 12]: 88%
- Population Hoechst High Intensity Objects (%) [2, 12]: 1%
- Population Membrane Permeable-Phenotype (%) [2, 12]: 5%
- Population Mitochondria Different-Phenotype (%) [2, 12]: 13%
- Population Mitotic Cells (%) [2, 12]: 60%
- Population Normal (%) [2, 12]: 98%
- Population Pyknosed Nuclei (%) [2, 12]: 6%
- Population Tubulin-Different-Phenotype (%) [2, 12]: 26%
- Total Cell Count [2, 12]: 129
- Population Apoptotic (%) [2, 13]: 75%
- Population Fragmented Nuclei (%) [2, 13]: 3%
- Population Healthy Nuclei (%) [2, 13]: 93%
- Population Hoechst High Intensity Objects (%) [2, 13]: 10%
- Population Membrane Permeable-Phenotype (%) [2, 13]: 8%
- Population Mitochondria Different-Phenotype (%) [2, 13]: 29%
- Population Mitotic Cells (%) [2, 13]: 25%
- Population Normal (%) [2, 13]: 89%
- Population Pyknosed Nuclei (%) [2, 13]: 2%
- Population Tubulin-Different-Phenotype (%) [2, 13]: 31%
- Total Cell Count [2, 13]: 157
- Population Apoptotic (%) [2, 14]: 85%
- Population Fragmented Nuclei (%) [2, 14]: 37%
- Population Healthy Nuclei (%) [2, 14]: 10%
- Population Hoechst High Intensity Objects (%) [2, 14]: 16%
- Population Membrane Permeable-Phenotype (%) [2, 14]: 92%
- Population Mitochondria Different-Phenotype (%) [2, 14]: 100%
- Population Mitotic Cells (%) [2, 14]: 14%
- Population Normal (%) [2, 14]: 83%
- Population Pyknosed Nuclei (%) [2, 14]: 52%
- Population Tubulin-Different-Phenotype (%) [2, 14]: 92%
- Total Cell Count [2, 14]: 231
- Population Apoptotic (%) [2, 15]: 76%
- Population Fragmented Nuclei (%) [2, 15]: 33%
- Population Healthy Nuclei (%) [2, 15]: 17%
- Population Hoechst High Intensity Objects (%) [2, 15]: 30%
- Population Membrane Permeable-Phenotype (%) [2, 15]: 75%
- Population Mitochondria Different-Phenotype (%) [2, 15]: 91%
- Population Mitotic Cells (%) [2, 15]: 23%
- Population Normal (%) [2, 15]: 69%
- Population Pyknosed Nuclei (%) [2, 15]: 49%
- Population Tubulin-Different-Phenotype (%) [2, 15]: 91%
- Total Cell Count [2, 15]: 164
- Growth Rate ([3]; 0 h, replicate number 1, timepoint 0 hours): 0
- Growth Rate [3, 4]: 0
- Growth Rate [3, 5]: 0
- Growth Rate [3, 6]: 0
- Growth Rate [3, 7]: 0
